Laboratory results: ChEMBL document CHEMBL1128718, “2-Substituted penems with amino acid-related side chains: synthesis and antibacterial activity of a new series of beta-lactam antibiotics” (1995)
Converted amounts (≈) assume the structure as drawn.

Columns and labels:
Type in all cases: functional
Pseudomonas aeruginosa [1] = assay: In Vitro antibacterial activity against (Pa) Pseudomonas aeruginosa ATCC 27853
Summary of the method: (§1)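 Panel of standard ATCC strains plus modified strains: methicillin-resistant, hyperpermeable, β-lactamase-producing (TEM1, TEM2, SHV) and β-lactamase-lacking. MIC determined in Mueller Hinton 2 medium, inoculum 10⁴ cells/mL, incubated 24 h at 37 °C.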

Enterococcus faecalis = assay: In Vitro antibacterial activity against (Ef) Enterococcus faecalis ATCC 29212; summary of the method: as §1
Pseudomonas aeruginosa [2] = assay: In Vitro antibacterial activity against (Pa G242) hyperpermeable Pseudomonas aeruginosa strain; summary of the method: as §1
Staphylococcus aureus [3] = assay: In vitro antibacterial activity against Sa MR(I) heterogeneous methicillin resistant Staphylococcus aureus
Summary of the method: (§2)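 MIC was determined in Mueller Hinton 2 medium with an inoculum of 10⁴ cells/mL and incubation for 24 h at 37 °C. Strains: Sa(I) is S. aureus ATCC 29213; Sa MR(I) is a heterogeneous methicillin-resistant S. aureus; Sa MR(II) is a homogeneous methicillin-resistant S. aureus.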

Escherichia coli [4] = assay: In Vitro antibacterial activity against (Ec L) Escherichia coli […] strain; summary of the method: as §1
Staphylococcus aureus [5] = assay: In vitro antibacterial activity against Sa(I) Staphylococcus aureus ATCC 29213; summary of the method: as §2
Pseudomonas aeruginosa [6] = assay: In Vitro antibacterial activity against (Pa) hyperpermeable Pseudomonas aeruginosa […] strain; summary of the method: as §1
Escherichia coli [7] = assay: In Vitro antibacterial activity against (Ec SHV) Escherichia coli […] strain; summary of the method: as §1
Escherichia coli [8] = assay: In Vitro antibacterial activity against (Ec TEM2) Escherichia coli […] strain; summary of the method: as §1
Escherichia coli [9] = assay: In Vitro antibacterial activity against (Ec) Escherichia coli ATCC 25922; summary of the method: as §1
Escherichia coli [10] = assay: In Vitro antibacterial activity against (Ec DC2) hyperpermeable Escherichia coli strain; summary of the method: as §1
Staphylococcus aureus [11] = assay: In vitro antibacterial activity against Sa MR(II) homogeneous methicillin resistant Staphylococcus aureus; summary of the method: as §2
Staphylococcus aureus [12] = assay: In vitro antibacterial activity against Sa(II) Staphylococcus aureus ATCC 25923; summary of the method: as §1
Escherichia coli [13] = assay: In Vitro antibacterial activity against (Ec TEM1) Escherichia coli […] strain; summary of the method: as §1

Compound | MIC (Pseudomonas aeruginosa [1]) [µg/mL] | MIC (Enterococcus faecalis) [µg/mL] | MIC (Pseudomonas aeruginosa [2]) [µg/mL] | MIC (Staphylococcus aureus [3]) [µg/mL] | MIC (Escherichia coli [4]) [µg/mL] | MIC (Staphylococcus aureus [5]) [µg/mL] | MIC (Pseudomonas aeruginosa [6]) [µg/mL] | MIC (Escherichia coli [7]) [µg/mL] | MIC (Escherichia coli [8]) [µg/mL] | MIC (Escherichia coli [9]) [µg/mL] | MIC (Escherichia coli [10]) [µg/mL] | MIC (Staphylococcus aureus [11]) [µg/mL] | MIC (Staphylococcus aureus [12]) [µg/mL] | MIC (Escherichia coli [13]) [µg/mL]
C[C@@H](O)[C@H]1C(=O)N2C(C(=O)O)=C(CN3CCCCC3C(N)=O)S[C@H]12 (stereo not given in full) | > 64 | 16 (≈ 45 µM) | 1 (≈ 2.81 µM) | 0.12 (≈ 0.338 µM) | 1 (≈ 2.81 µM) | 0.12 (≈ 0.338 µM) | 4 (≈ 11.3 µM) | 2 (≈ 5.63 µM) | 2 (≈ 5.63 µM) | 1 (≈ 2.81 µM) | 1 (≈ 2.81 µM) | 2 (≈ 5.63 µM) | 0.06 (≈ 0.169 µM) | 1 (≈ 2.81 µM)
C[C@@H](O)[C@H]1C(=O)N2C(C(=O)O)=C(CN(C)C(CO)C(N)=O)S[C@H]12 (stereo not given in full) | > 64 | 4 (≈ 11.6 µM) | 1 (≈ 2.9 µM) | 0.25 (≈ 0.724 µM) | 0.5 (≈ 1.45 µM) | 0.12 (≈ 0.347 µM) | 8 (≈ 23.2 µM) | 2 (≈ 5.79 µM) | 1 (≈ 2.9 µM) | 0.12 (≈ 0.347 µM) | 1 (≈ 2.9 µM) | 8 (≈ 23.2 µM) | 0.06 (≈ 0.174 µM) | 1 (≈ 2.9 µM)
C[C@@H](O)[C@H]1C(=O)N2C(C(=O)O)=C(CN3CC3C(N)=O)S[C@H]12 (stereo not given in full) | > 64 | 16 (≈ 51.1 µM) | 2 (≈ 6.38 µM) | 0.25 (≈ 0.798 µM) | 4 (≈ 12.8 µM) | 0.5 (≈ 1.6 µM) | 1 (≈ 3.19 µM) | 4 (≈ 12.8 µM) | 2 (≈ 6.38 µM) | 2 (≈ 6.38 µM) | 4 (≈ 12.8 µM) | 8 (≈ 25.5 µM) | 0.25 (≈ 0.798 µM) | 2 (≈ 6.38 µM)
C[C@@H](O)[C@H]1C(=O)N2C(C(=O)O)=C(CN3C[C@@H](O)C[C@H]3C(N)=O)S[C@H]12 | > 64 | 16 (≈ 44.8 µM) | 2 (≈ 5.6 µM) | 0.25 (≈ 0.7 µM) | 2 (≈ 5.6 µM) | 0.25 (≈ 0.7 µM) | 0.5 (≈ 1.4 µM) | 2 (≈ 5.6 µM) | 2 (≈ 5.6 µM) | 0.5 (≈ 1.4 µM) | 2 (≈ 5.6 µM) | 8 (≈ 22.4 µM) | 0.12 (≈ 0.336 µM) | 1 (≈ 2.8 µM)
C[C@@H](O)[C@H]1C(=O)N2C(C(=O)O)=C(CN3C[C@@H](O)C[C@@H]3C(N)=O)S[C@H]12 | > 64 | 32 (≈ 89.5 µM) | 1 (≈ 2.8 µM) | 0.25 (≈ 0.7 µM) | 1 (≈ 2.8 µM) | 0.12 (≈ 0.336 µM) | 0.5 (≈ 1.4 µM) | 1 (≈ 2.8 µM) | 1 (≈ 2.8 µM) | 1 (≈ 2.8 µM) | 1 (≈ 2.8 µM) | 16 (≈ 44.8 µM) | 0.06 (≈ 0.168 µM) | 1 (≈ 2.8 µM)
